# Data taken from ChEMBL document CHEMBL1135142, “Synthesis and in vitro evaluation of N,N'-diphenyl and N-naphthyl-N'-phenylguanidines as N-methyl-D-aspartate receptor ion-channel ligands” (Bioorg Med Chem Lett, 2002).
# pKi: −log10 of the molar value.
# System: not listed separately
# Test: Partition coefficient (logP)
# Type: physicochemical
# Settings: octanol/water
# How it was run: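 Lipophilicity (log P) estimated by HPLC analysis.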
row,Compound,logP
1,CSc1cccc(N(C)C(=N)Nc2cc(SC)ccc2Cl)c1 [CNS-5161],2.68
2,CSc1ccc(Cl)c(NC(=N)N(C)c2cc(C)cc(C)c2)c1,3.12
3,CN(C(=N)Nc1cccc2ccccc12)c1cccc(I)c1,2.94
4,CN(C(=N)Nc1cccc2ccccc12)c1cccc(F)c1,2.31

# Second part, the molecule after the results:
row,logP,Compound
1,2.26,COc1cccc(N(C)C(=N)Nc2cccc3ccccc23)c1
2,3,CCc1cccc(N(C)C(=N)Nc2cc(SC)ccc2Cl)c1
3,2.34,COc1cccc(N(C)C(=N)Nc2cc(SC)ccc2Cl)c1
4,2.94,Cc1cc(C)cc(N(C)C(=N)Nc2cccc3ccccc23)c1
5,2.91,CSc1ccc(Cl)c(NC(=N)N(C)c2cccc(I)c2)c1
6,2.34,CSc1ccc(Cl)c(NC(=N)N(C)c2cccc(F)c2)c1

# Biological target: Glutamate NMDA receptor
# Test: In vitro binding to N-methyl-D-aspartate glutamate receptor using [3H]MK-801 (1 nM) and rat brain membrane suspensions
# Settings: not given
# How it was run: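 Test compounds displaced the radioligand, and IC₅₀ values were read from displacement curves. Ki was calculated from IC₅₀ by the Cheng–Prusoff method. Values are means of at least three experiments, with standard deviation.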
row,Compound,pKi
1,CSc1cccc(N(C)C(=N)Nc2cc(SC)ccc2Cl)c1 [CNS-5161],8.73
2,CSc1ccc(Cl)c(NC(=N)N(C)c2cc(C)cc(C)c2)c1,7.85
3,CN(C(=N)Nc1cccc2ccccc12)c1cccc(I)c1,8.33
4,CN(C(=N)Nc1cccc2ccccc12)c1cccc(F)c1,6.08

# Further lines, results first:
row,pKi,Compound
1,7.36,COc1cccc(N(C)C(=N)Nc2cccc3ccccc23)c1
2,8.20,CCc1cccc(N(C)C(=N)Nc2cc(SC)ccc2Cl)c1
3,8.28,COc1cccc(N(C)C(=N)Nc2cc(SC)ccc2Cl)c1
4,7.66,Cc1cc(C)cc(N(C)C(=N)Nc2cccc3ccccc23)c1
5,8.46,CSc1ccc(Cl)c(NC(=N)N(C)c2cccc(I)c2)c1
